Measurements taken from ChEMBL document CHEMBL1127405, “Synthesis and antitumor evaluation of bis[(pivaloyloxy)methyl] 2'-deoxy-5-fluorouridine 5'-monophosphate (FdUMP): a strategy to introduce nucleotides into cells” (J Med Chem, 1994).

What was measured:
[1] = The compound was tested for half life in aqueous media in 0.05 M NaOH, at 12.6; type: ADME; conditions: aqueous 0.05 M NaOH, pH 12.6
Method in brief: (§1)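 A 10^-3 M aqueous stock was diluted into each buffer to a final 10^-4 M and stirred at room temperature. Aliquots were taken at intervals (typically 2–100 h) and parent drug was quantified by reverse-phase C-18 HPLC with UV detection at 268 nm. Half-lives are the average of triplicate determinations.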

[2] = The compound was tested for half life in aqueous media in 0.05 M NaOH, at pH 11.7; type: ADME; conditions: aqueous 0.05 M NaOH; method in brief: as §1
[3] = The compound was tested for half life in aqueous media in 0.05 M Tris-HCl buffer, at pH 9.0; type: ADME; method in brief: as §1
[4] = The compound was tested for half life in aqueous media in 0.05 M potassium phosphate buffer, at pH 7.4; type: ADME; method in brief: as §1
[5] = The compound was tested for half life in aqueous media in 0.05 M sodium acetate buffer, at pH 4.0; type: ADME; method in brief: as §1
CHO [6] = test: The minimun drug concentration that gives rise to colonies containing fewer than 50 cells after incubation at 37 degree C against chinese hamster ovary cells; type: functional, cell-based; conditions: Cricetulus griseus
Method in brief: (§2)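 About 200 cells per dish were grown as clones in drug at 0, 0.5, 1.5, 5, 10, 50 or 100 μM for 7 d at 37 °C in humidified CO2. Colonies were fixed with 10% formaldehyde and stained with 0.1% crystal violet. The value is the lowest tested concentration giving colonies of fewer than 50 cells.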

CHO [7] = test: The minimun drug concentration that gives rise to colonies containing fewer than 50 cells after incubation at 37 degree C against chinese hamster ovary cells 20 fold resistant to fluoroudine; type: functional, cell-based; conditions: Cricetulus griseus; method in brief: as §2
Mus musculus [8] = test: The compound was tested for increase in life span for mice implanted intraperitoneally with P-388/FU Leukemia cell line at 335 mg/kg; type: functional; conditions: P388, ip, route intraperitoneal
Method in brief: (§3)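 Male BDF1 mice, six per group, implanted ip with 1×10^6 P-388/0 or P-388/FU cells on day 0. Dosed ip daily for 5 days from 24 h post-implant, in saline or Emulphor 620 vehicle. Mice observed until death. %ILS = (T/C − 1)×100, from median survival of treated mice (T) versus saline-treated controls (C).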

Mus musculus [9] = test: The compound was tested for increase in life span for mice implanted intraperitoneally with P-388/0 Leukemia cell line at 149 mg/kg; type: functional; conditions: P388, ip, route intraperitoneal; method in brief: as §3
Mus musculus [10] = test: The compound was tested for increase in life span for mice implanted intraperitoneally with P-388/FU Leukemia cell line at 223 mg/kg; type: functional; conditions: P388, ip, route intraperitoneal; method in brief: as §3
Mus musculus [11] = test: The compound was tested for increase in life span for mice implanted intraperitoneally with P-388/0 Leukemia cell line at 223 mg/kg; type: functional; conditions: P388, ip, route intraperitoneal; method in brief: as §3
Mus musculus [12] = test: The compound was tested for increase in life span for mice implanted intraperitoneally with P-388/0 Leukemia cell line at 335 mg/kg; type: functional; conditions: P388, ip, route intraperitoneal; method in brief: as §3
Mus musculus [13] = test: The compound was tested for increase in life span for mice implanted intraperitoneally with P-388/FU Leukemia cell line at 149 mg/kg; type: functional; conditions: P388, ip, route intraperitoneal; method in brief: as §3
Mus musculus [14] = test: The compound was tested for mean survival time for 15 mice implanted Intraperitoneally with P-388/0 Leukemia cell line at 149 mg/kg; type: functional; conditions: route intraperitoneal
Method in brief: (§4)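 P-388/0 or P-388/FU cells (1×10^6) implanted ip into male BDF1 mice on day 0. Dosing was ip, daily for 5 consecutive days beginning 24 h later, in saline or Emulphor 620 vehicle. Six mice per treated group. Animals followed to death and median survival time recorded in days. The control group had 15 mice.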

Mus musculus [15] = test: The compound was tested for mean survival time for 15 mice implanted Intraperitoneally with P-388/0 Leukemia cell line at 335 mg/kg; type: functional; conditions: route intraperitoneal; method in brief: as §4
Mus musculus [16] = test: The compound was tested for mean survival time for 15 mice implanted Intraperitoneally with P-388/FU Leukemia cell line at 149 mg/kg; type: functional; conditions: route intraperitoneal; method in brief: as §4
Mus musculus [17] = test: The compound was tested for mean survival time for 15 mice implanted Intraperitoneally with P-388/FU Leukemia cell line at 223 mg/kg; type: functional; conditions: route intraperitoneal; method in brief: as §4
Mus musculus [18] = test: The compound was tested for mean survival time for 15 mice implanted Intraperitoneally with P-388/FU Leukemia cell line at 335 mg/kg; type: functional; conditions: route intraperitoneal; method in brief: as §4
Mus musculus [19] = test: The compound was tested for change in weight for mice implanted intraperitoneally with P-388/0 Leukemia cell line at 149 mg/kg; type: functional; conditions: route intraperitoneal
Method in brief: (§5)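 Male BDF1 mice inoculated ip on day 0 with 1 × 10^6 leukemia cells (six mice per group, average weight 22 g). Dosing ip once daily for 5 consecutive days starting 24 h after implantation. Fluoropyrimidine references in 0.9% saline; prodrugs formulated with Emulphor 620; vehicle controls 0.2 mL. Percent body weight change recorded per group.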

Mus musculus [20] = test: The compound was tested for change in weight for mice implanted intraperitoneally with P-388/0 Leukemia cell line at 223 mg/kg; type: functional; conditions: route intraperitoneal; method in brief: as §5
Mus musculus [21] = test: The compound was tested for change in weight for mice implanted intraperitoneally with P-388/0 Leukemia cell line at 335 mg/kg; type: functional; conditions: route intraperitoneal; method in brief: as §5
Mus musculus [22] = test: The compound was tested for change in weight for mice implanted intraperitoneally with P-388/FU Leukemia cell line at 149 mg/kg; type: functional; conditions: route intraperitoneal; method in brief: as §5
Mus musculus [23] = test: The compound was tested for change in weight for mice implanted intraperitoneally with P-388/FU Leukemia cell line at 223 mg/kg; type: functional; conditions: route intraperitoneal; method in brief: as §5
Mus musculus [24] = test: The compound was tested for change in weight for mice implanted intraperitoneally with P-388/FU Leukemia cell line at 335 mg/kg; type: functional; conditions: route intraperitoneal; method in brief: as §5
[25] = The compound was tested for half life in aqueous media in 0.20 M HCl/KCl solution, at pH 1.0; type: ADME; method in brief: as §1
Mus musculus [26] = test: The compound was tested for mean survival time for 15 mice implanted Intraperitoneally with P-388/0 Leukemia cell line at 223 mg/kg; type: functional; conditions: route intraperitoneal; method in brief: as §4

CC(C)(C)C(=O)OCOP(=O)(OCOC(=O)C(C)(C)C)OC[C@H]1O[C@@H](n2cc(F)c(=O)[nH]c2=O)C[C@@H]1O
half-life [1]: 1.8 min
half-life [2]: 0.37 h
half-life [3]: 21.6 h
half-life [4]: 40.2 h
half-life [5]: 172 h
IC50 (CHO [6]): 5 µM
IC50 (CHO [7]): 5 µM
ILS at 335 mg/kg (Mus musculus [8]): 64%
ILS at 149 mg/kg (Mus musculus [9]): 36%
ILS at 223 mg/kg (Mus musculus [10]): 64%
ILS at 223 mg/kg (Mus musculus [11]): 45%
ILS at 335 mg/kg (Mus musculus [12]): 73%
ILS at 149 mg/kg (Mus musculus [13]): 55%
MST (Mus musculus [14]): 15 days
MST (Mus musculus [15]): 19 days
MST (Mus musculus [16]): 17 days
MST (Mus musculus [17]): 18 days
MST (Mus musculus [18]): 18 days
Weight change (Mus musculus [19]): 3%
Weight change (Mus musculus [20]): -11%
Weight change (Mus musculus [21]): -12%
Weight change (Mus musculus [22]): -9%
Weight change (Mus musculus [23]): -12%
Weight change (Mus musculus [24]): -13%
half-life [25]: 142 h
MST (Mus musculus [26]): 16 days
